Reference: ChEMBL document CHEMBL4513216, “Probing the Open Global Health Chemical Diversity Library for Multistage-Active Starting Points for Next-Generation Antimalarials” (ACS Infect Dis, 2020)

Experiment: Toxicity liver stage against HepG2, at 10uM
Type: cell-based
Design: test concentration 10 uM, cell line HepG2-A16-CD81EGFP
Settings: human, HepG2-A16-CD81EGFP cells; read-out: INHIBITION
In short: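 Uninfected HepG2-A16-CD81EGFP cells, 3 × 10^3 per well, 1536-well, plated on prespotted compound at 10 μM final, parasite-free screening media added to match infected plates; puromycin 10 μM positive, DMSO 0.5% negative; run in parallel with 48 h PbLuc assay at 37 °C, 5% CO2; viability by CellTiter-Glo luminescence, normalized to controls.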

Compound	cytotoxicity at 10 µM
Cc1cccc(CN2CCCCC2c2n[nH]cc2-c2cc(C)no2)c1 (centres undefined)	6.5%
CCCN(Cc1cnn(C)c1)CC1CCCN(S(C)(=O)=O)C1 (centres undefined)	15.1%
NC(=O)C1CCN(c2nc3nccc(-c4ccccc4)c3c(=O)[nH]2)CC1	-9%
Cc1ccc(C(=O)N2CCc3ncnc(C)c3CC2)cn1	9.75%
COc1ccc(-c2noc(C(=O)NCCN3CCCCC3)n2)cc1OC	-6.24%
Cc1ccc(CN2C[C@@H]3CN(c4ncc(F)cn4)C[C@@H]3C2)cc1	1.86%
Cc1noc(C)c1CN1CCN(Cc2cccnc2)c2ncccc2C1	-67.1%
CCn1cc(CN2CCCN(C(=O)Cc3ccc(C)nc3)CC2)cn1	-3.87%
CN1CC(C(=O)NCc2cccnc2-n2cccn2)CC1=O (centres undefined)	-6.18%
Cc1cnc(C(=O)N(C)[C@@H]2CCC[C@@H](Oc3ccccc3)[C@@H]2O)cn1	-15.3%
CN(Cc1csc(-c2cnn(C)c2)n1)CC1CCN(CCO)CC1	7.77%
CCC(CN1CCCC1)n1cncc1-c1cnn(-c2ccc(F)cc2)c1 (centres undefined)	5.29%
O=C1CCc2cc(S(=O)(=O)NCc3cc4n(n3)CCCNC4)ccc2N1	-5.38%
CSCC(C)(O)CNS(=O)(=O)Cc1ccc(F)cc1 (centres undefined)	-1.12%
CCn1nc(C)c(C(=O)NCc2csc(C3CC3)n2)c1C	20.5%
CC1CCN(S(=O)(=O)N2C[C@H](c3ccccc3)[C@@H](N)C2)CC1	-12.1%
Cc1ccccc1CN(CCN(C)C)Cc1ccccc1C(=O)O	-1.97%
COCC(=O)NCc1cccnc1-n1cnc2ccccc21	-2.8%
Cn1cccc(NC(=O)N2CCC(Cc3ccccc3)C2)c1=O (centres undefined)	11.9%
CCc1noc(C(C)N2CCN(CCc3ccncc3)CC2)n1 (centres undefined)	1.6%
Cc1ncc(C(=O)N2CCCC(C(=O)c3nccn3C)C2)c(O)n1 (centres undefined)	-2.28%
C[C@]1(O)CN(Cc2ccc(C(=O)O)cc2)CC[C@@H]1Oc1cccc(F)c1	-6.66%

Compound	cytotoxicity at 10 µM
Cc1cccc(-c2noc(CN3CC(n4cccn4)C3)n2)c1	-0.0158%
CC(O)CN1CCN(Cc2cccc(C(=O)N(C)C)c2)CC1 (centres undefined)	-3.93%
CCn1nc(C)c2nc(C(C)C)nc(NCc3ccccn3)c21	7.09%
CC(C)Cc1cc(C(=O)N2CCC(Oc3cccnc3)CC2)n(C)n1	-0.423%
Cc1nnc(SCCCNC(=O)Cc2ccc3c(c2)OCO3)s1	7.75%
CSCCc1nc(-c2ccc3c(c2)OCO3)n(C)n1	1.6%
Cc1ccccc1OC1CCN(C(=O)c2c[nH]c(=O)[nH]c2=O)CC1	5.25%
Cc1ccc(C(=O)N2C[C@@H](N3CCN(C)CC3)[C@H]3OCCC[C@H]32)cn1	-113%
C=C(C)CN(Cc1cccc(O)c1)C1CCC(O)CC1 (centres undefined)	17.3%
Cc1ccsc1C(=O)N1CC2CC1(C(=O)NCC1CC1)C2	-4.78%
CCc1csc(C2CCCN(C(=O)c3ccc(=O)n(CC)n3)C2)n1 (centres undefined)	-1.52%
COCC[C@]1(O)CCN(C2CCN(C(=O)C3CCC3)CC2)C[C@H]1C	0.866%
Cc1ccc(S(=O)(=O)NCCNc2cc(-n3cccc3)ncn2)c(C)c1	-0.817%
CCSc1ccc(NC(=O)N2CCCC2c2ccncc2)cn1 (centres undefined)	-8.88%
Cc1cn2nc(N3CCN(Cc4cc(C)on4)CC3)sc2n1	-12.1%
Cn1c(Cn2ccnc2)nnc1C1CCN(C(=O)c2ccoc2)CC1	-120%
CCN1CCC(NN2CCN(C)CC2)CC1	0.935%
CC1CN(C(=O)NCc2ccn(C)c2)CCN1CC(F)(F)F (centres undefined)	-4.32%
Cc1ccc(C(=O)N2CCC3(CC2)COC(COc2cccnc2)C3)o1 (centres undefined)	-3.16%
Cc1cc(C)nc(N2CCCC2c2cccnc2)n1 (centres undefined)	0.997%
CC(NC(=O)CCn1c(=O)oc2ccccc21)c1ccccn1 (centres undefined)	-3.34%
CCOCC1CN(C(=O)c2ccco2)Cc2cnn(C)c21 (centres undefined)	6.14%

Compound	cytotoxicity at 10 µM
O=C(NC[C@H]1OC[C@@H](NC2COC2)[C@@H]1O)c1cccs1	0.0331%
CN(Cc1ccc(-n2cncn2)cc1)Cc1ncc[nH]1	4.67%
O=C(c1ccccc1-c1ccccc1)N1CCOC2(CNCCOC2)C1 (centres undefined)	-16.2%
Cc1cc(Cc2ccc(S(=O)(=O)N3CCOCC3)cc2)c(=O)[nH]n1	-13.1%
Cc1cccc(C(=O)N2CCCN(Cc3cnn(C)c3)CC2)n1	-10.5%
CN1CCN(C(=O)Cc2csc(-c3ccsc3)n2)C(c2ccccc2)C1 (centres undefined)	-8.38%
CC(C)N(C)[C@@H]1CCN(Cc2nccs2)[C@H]1Cc1ccncc1	-2.75%
O=C(C(CNCc1ccccc1O)c1ccccc1)N1CCOCC1 (centres undefined)	-0.138%
Cc1ccccc1C1(CNC(=O)c2ccc(S(C)(=O)=O)cc2)CC1	-7.16%
CCCNC(=O)c1cc(OC)c(OC)cc1N(C)S(C)(=O)=O	-5.18%
CCOCc1ccc(CNC(=O)N2CCC(C(N)=O)C2)cc1 (centres undefined)	-11.4%
Cc1ccc(-c2cc(CNC(=O)N3CCCN(C)CC3)on2)cc1	-5.19%
Cc1cccc(CN2CC3(CCN(C4CCOC4)CC3)OCC2=O)n1 (centres undefined)	-2.92%
O=C([C@@H]1COC[C@H]2CN(C3CCCCC3)C[C@H]21)N1CCOCC1	-107%
COc1nn(C)c2c1CCCN(C(=O)c1ccsc1)C2	-0.414%
CC1COCCN1C(=O)NCCCn1ccnc1 (centres undefined)	-44.9%
Cc1ccc(C(=O)N2CCc3c(COCC4CC4)cncc3C2)o1	-74.2%
Cc1nc(N2CCC3(CCCNC3=O)C2)nc2c1CCCC2 (centres undefined)	-4.97%
COC(=O)[C@@H]1C[C@H](NC(=O)c2cc(=O)[nH]c3ccc(C)cc23)CN1C	6.46%
O=C(c1ccnnc1)N1C[C@H](OCC2CC2)[C@H]2COC[C@H]21	0.0658%
CN(C)CCNc1cc(-c2ccc[nH]c2=O)c2cc[nH]c2n1	9.26%
Cc1cc(C(=O)N2CCc3ncnc(-c4cnn(C)c4)c3CC2)c(C)o1	4.5%

Compound	cytotoxicity at 10 µM
COc1ccc2c(C(=O)N(C)C)cc(-c3cnc(N)nc3)nc2c1	-3.3%
Cc1ccnn1CC(=O)Nc1cc(-c2ccncc2)[nH]n1	-4.34%
O=C(NCCN1CCOCC1)c1ccc(OCc2ccccc2)nc1	-5.97%
Fc1ccc(C2(NCc3ccccc3)CCOCC2)cc1	-9.91%
CC(CNC(=O)c1ccn(-c2ccc(F)cc2)n1)Cn1cccn1 (centres undefined)	-41.4%
Cc1cc(C(=O)N2CCc3c(nc(-c4ccncc4)[nH]c3=O)C2)no1	-1.28%
O=C(c1ccc2c(c1)OCO2)N1CCC(C(=O)O)(c2ccccc2)CC1	7.33%
Cc1cccc(S(=O)(=O)N2C[C@@H]3OCCN(C(C)C)[C@@H]3C2)c1	7.64%
O=C(Cc1ccccn1)N1CCC2(CC1)CN(c1ncccn1)CCO2	-74.3%
Cc1cccc(CNCc2ccc(NC(=O)NC(C)C)cc2)c1	-3.03%
CC(C)c1ccc(C(N)c2cccs2)cc1 (centres undefined)	15.4%
O=C(O)c1ccn(-c2ccccc2NS(=O)(=O)c2cccc(F)c2)n1	-18.6%
CCC(CC)NCC(C)Oc1cccnc1 (centres undefined)	8.26%
Cc1ccccc1OC1CCN(CC(=O)Nc2ccn(C)n2)CC1	-3.34%
COCCOc1ccccc1C(=O)Nc1c(C)cnn1CC1CC1	1.13%
CN(C)S(=O)(=O)N1CC[C@]2(C[C@H](Oc3ncccc3F)CO2)C1	2.47%
CC(=O)c1ccc(C(=O)NCC2Cc3ccccc3O2)s1 (centres undefined)	3.82%
CCn1nnc2c1C(COCCN(C)C)CN(S(=O)(=O)CC)C2 (centres undefined)	-4.38%
O=C(OCc1cccc(F)c1)c1cccc(C(=O)N2CCCC2)n1	-1.6%
CNS(=O)(=O)CCCNC(C)(C)c1nc(C)cs1	11.1%
COc1ccc(-c2nc(CN(C)Cc3nncn3C)c(C)o2)c(C)c1C	-8.87%
COc1ccc2c(C)c(C(=O)NCC3CN(S(C)(=O)=O)CCO3)oc2c1 (centres undefined)	9.52%

Compound	cytotoxicity at 10 µM
O=C(C1CCCc2[nH]ncc21)N1CCCCCC1 (centres undefined)	4.65%
O=C(c1cccc(S(=O)(=O)NCCCc2ccco2)c1)N1CCOCC1	-23.6%
CC(C)[C@H](NS(C)(=O)=O)C(=O)NCc1cc(-c2cccc(Cl)c2)nn1C	-5.47%
CN(C)CCN1C(=O)CCC12CCCN(C(=O)CC1CC1)CC2 (centres undefined)	-1.48%
CCN1CCOC(CNCc2ccccn2)C1 (centres undefined)	-9.09%
c1cncc(C[C@H]2[C@H](N3CCOCC3)CCN2Cc2nccs2)c1	8.82%
Cc1nnsc1C(=O)N(C)Cc1nc(-c2ccccn2)no1	1.89%
CN(C)CC(=O)N1CCCCC1c1nc(N)ncc1-c1ccccc1 (centres undefined)	-0.155%
COCCN1CCCC(c2nc3c([nH]2)CC(C)(C)CNC3=O)C1 (centres undefined)	-11.6%
CCCc1cc(N2CCC(NCCc3ccc(O)cc3)CC2)nc(C)n1	-6%
CN(Cc1ccccc1)c1ncccc1CNC1CCC1	13.5%
CC(C)C(C(=O)N1CCN(c2ccncc2)CC1)n1cncn1 (centres undefined)	-9.35%
O=C(c1ccc2nncn2c1)N1CCCC(n2ccnc2)C1 (centres undefined)	-1.14%
CCC(Nc1cccc(OC)c1)C(=O)N(CCOC)Cc1cnn(C)c1 (centres undefined)	-1.28%
CC(=O)N[C@@H]1CN(C(=O)c2ccoc2)C[C@H]1c1ccc(C)cc1	16.2%
O=C(NCc1nn(-c2ccccc2)c2c1CCC2)NC1CCC(O)CC1 (centres undefined)	-7.75%
CCn1cc2c(n1)C(COC)CN(C(=O)COc1ccccc1C)C2 (centres undefined)	0.719%
CCN(C)C(=O)[C@H]1C[C@@](CC(C)C)(C(=O)OC)N(C)[C@H]1c1cccnc1	0.779%
CCc1ccc(C(=O)N2CCCn3nnc(Cn4cccn4)c3C2)cc1	7.8%
O=C(c1cc(Cl)c[nH]c1=O)N1C[C@H]2CC[C@@H](C1)N(Cc1ccccc1)C2	-113%
Cc1cc(NCCCc2c(C)noc2C)nc(N)n1	12%
